Data set [1] in a line: Neurotoxicity in ip dosed C57B/6 mouse after 30 mins by rotarod test. The format is toxicity, organism-based. As to conditions: in vivo. The method in brief:
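Mice, groups of 10, given a range of ip doses to define 10–90% minimal neurotoxicity. At 30 min after dosing, each mouse was placed on a 1-in. knurled rod rotating at 6 rpm for 1 min. Neurotoxicity meant failure to keep equilibrium in each of three trials.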
In general terms: The rotarod test checks motor coordination on a turning rod.

In data set [2] the test system is Mus musculus. Description: Anticonvulsant activity against MES-induced seizure in ip dosed C57B/6 mouse by MES test. The format is functional. As to conditions: C57B/6, ip. In outline: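 Mice, groups of 10, given a range of intraperitoneal doses until at least three points fell within 10–90% protection. MES was tested 30 min after dosing, with current applied via corneal electrodes for 0.2 s. Protection was defined as abolition of the hind-leg tonic maximal extension.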

Data set [3] is filed under the species Mus musculus. The experiment in a line: Protective index, ratio of TD50 for C57B/6 mouse by rotarod test to ED50 for C57B/6 mouse by MES test. The class given is functional.
For data set [4], the species on record is Mus musculus. Description: Anticonvulsant activity against pentylenetetrazole-induced seizure in C57B/6 mouse. The class given is functional. In outline: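 Pentylenetetrazole 85 mg/kg sc, a dose giving 100% convulsions, was given 30 min after test treatment. Latency and duration of convulsions, plus latency and percentage of lethality, were recorded over the following 1 h. ED50 was the dose preventing tonic convulsions in 50% of treated animals.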

For data set [5], the species on record is Mus musculus. The experiment in a line: Anticonvulsant activity against isoniazid-induced seizure in C57B/6 mouse. The format is functional. In outline:
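Isoniazid was given ip at 250 mg/kg, a dose set by a dose–percent effect curve to convulse 100% of animals. Test compounds were given beforehand. ED50 was the dose protecting 50% of animals from tonic convulsions.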

The species entered for data set [6] is Mus musculus. Description: Anticonvulsant activity against thiosemicarbazide-induced seizure in C57B/6 mouse. The format is functional. The method in brief:
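Thiosemicarbazide 50 mg/kg ip, a fully convulsant dose, was given 1 h after test treatment. Latency and duration of convulsions, plus lethality latency and percentage, were recorded over 2 h 30 min. ED50 was the dose preventing tonic convulsions in 50% of treated animals.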

The species named for data set [7] is Mus musculus. The experiment in a line: Anticonvulsant activity against 3-mercaptopropionic acid-induced seizure in C57B/6 mouse. The format is functional. The method in brief: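 3-Mercaptopropionic acid 40 mg/kg in saline was injected sc 1 h after test treatment. Convulsion latency and duration, plus lethality latency and percentage, were recorded over 1 h. ED50 was the dose preventing tonic convulsions in 50% of treated animals.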

Data set [8] has as its system Mus musculus. Description: Anticonvulsant activity against strychnine-induced seizure in C57B/6 mouse at 300 mg/kg. The format is functional, organism-based. Also on record: dose 300 mg/kg. In outline: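 Strychnine chlorhydrate in saline (1.2 mg/mL, 1 mL/kg) was given sc as a 100%-convulsant dose after compound pretreatment, with the compound tested at 300 mg/kg. Mice were housed individually and observed for 30 min, recording seizure onset time, number of tonic seizures and lethality.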

The source made the active and inactive calls. Some results are limits rather than exact numbers.

As usually defined, the TD50 is the dose at which the toxic effect under study appears in half of the subjects. A high value points to lower toxicity. Broadly, the ED50 is the dose at which the effect has come halfway, by size or by number of responders.

On to `CCc1nncn1-c1ccc(OCc2ccccc2)cc1`, for which the TD50 at 0.5 h in data set [1] was determined as 102 mg/kg. This compound yielded an ED50 in the data set with Mus musculus [2] of 20.8 mg/kg. The “Ratio TD50/ED50” value in the data set listed under Mus musculus [3] is 4.9.
Compound `CCOc1ccc(-n2cnnc2CC)cc1` gave a 50% effective dose (ED50) in the data set on Mus musculus [2] above 100 mg/kg.
`CCCCCCCCOc1ccc(-n2cnnc2CC)cc1` showed a TD50 at 0.5 h in data set [1] of 82.2 mg/kg. Also, the ED50 is 8.8 mg/kg with Mus musculus [2]; 26.4 mg/kg in the data set filed under Mus musculus [4]; 38.1 mg/kg in the data set filed under Mus musculus [5]; 31.7 mg/kg in the data set filed under Mus musculus [6]; 22.8 mg/kg in the data set filed under Mus musculus [7]. For the same compound, the “Ratio TD50/ED50” value in the data set listed under Mus musculus [3] is on record as 9.3. The result in the data set on Mus musculus [8] was inactive.
Regarding `CCCCCCOc1ccc2c(c1)CCc1nncn1-2`, the TD50 at 0.5 h in data set [1] came out at 30.3 mg/kg. The ED50 in the data set with Mus musculus [2] is 13.5 mg/kg. For the same compound, the “Ratio TD50/ED50” value in the data set filed under Mus musculus [3] stood at 2.2.
As to `CCCOc1ccc(-n2cnnc2CC)cc1`, the ED50 with Mus musculus [2] was above 100 mg/kg.
In the case of `Fc1ccc(COc2ccc3c(c2)CCc2nncn2-3)cc1`, the TD50 at 0.5 h in data set [1] amounted to 54.5 mg/kg. Moreover, in the data set with Mus musculus [2], the 50% effective dose (ED50) came out at 11.8 mg/kg. Further, in the data set filed under Mus musculus [3], the “Ratio TD50/ED50” value was determined as 4.6.
On the same counts, the results for `CCc1nncn1-c1ccc(OCc2ccccc2Cl)cc1` are 76.1 mg/kg, 13.2 mg/kg and 5.8.
On the same counts, the results for `c1ccc(COc2ccc3c(c2)CCc2nncn2-3)cc1` are 61.4 mg/kg, 17.3 mg/kg and 3.5.
For `CCc1nncn1-c1ccc(OCc2cccc(F)c2)cc1`, in that order: 91.2 mg/kg, 22.8 mg/kg and 4.
With `CCc1nncn1-c1ccc(OCc2c(F)cccc2F)cc1`, the TD50 at 0.5 h in data set [1] was found to be 109 mg/kg. Further, the ED50 with Mus musculus [2] is 15.8 mg/kg. In the data set filed under Mus musculus [3], the “Ratio TD50/ED50” value is given as 6.9.
For `CCc1nncn1-c1ccc(OCc2cccc(Cl)c2)cc1`, in that order: 110 mg/kg, 27.4 mg/kg and 4.
As to `CCc1nncn1-c1ccc(OCc2c(Cl)cccc2Cl)cc1`, the TD50 at 0.5 h in data set [1] amounted to 132 mg/kg. This compound also returned a 50% effective dose (ED50) in the data set with Mus musculus [2] of 15.8 mg/kg. The “Ratio TD50/ED50” value in the data set filed under Mus musculus [3] came out at 8.3.
On the same counts, the results for `CCc1nncn1-c1ccc(OCc2ccc(Cl)cc2)cc1` are 137 mg/kg, 19.7 mg/kg and 10.4.
For the compound `CCCCOc1ccc(-n2cnnc2CC)cc1`, the median effective dose (ED50) with Mus musculus [2] is above 100 mg/kg.
In data set [1], `CCc1nncn1-c1ccc(OCc2ccc(C)cc2)cc1` displayed a TD50 at 0.5 h of 101 mg/kg. In addition, in the data set on Mus musculus [2], the ED50 is 25.5 mg/kg. Besides, the “Ratio TD50/ED50” value in the data set filed under Mus musculus [3] is recorded as 4.
On the same counts, the results for `Cc1ccc(COc2ccc3c(c2)CCc2nncn2-3)cc1` are 65.8 mg/kg, 20.5 mg/kg and 3.2.
For `CCc1nncn1-c1ccc(OCc2ccc3c(c2)OCO3)cc1`, in that order: 189 mg/kg, 20.1 mg/kg and 9.4.
For `CCCCCCOc1ccc(-n2cnnc2CC)cc1`, in that order: 62.1 mg/kg, 13.2 mg/kg and 4.7.
In turn, `CCc1nncn1-c1ccc(OCc2ccccc2F)cc1` yielded a TD50 at 0.5 h in data set [1] of 61.5 mg/kg. Further, the ED50 in the data set on Mus musculus [2] came to 21.2 mg/kg. Further, the “Ratio TD50/ED50” value in the data set filed under Mus musculus [3] was found to be 2.9.
For `CCc1nncn1-c1ccc(OCc2ccc(F)cc2)cc1`, in that order: 91.3 mg/kg, 22.8 mg/kg and 4.
Take `CCCCCCCOc1ccc(-n2cnnc2CC)cc1`: the TD50 at 0.5 h in data set [1] is 45.6 mg/kg. Further, it took a dose of 8.3 mg/kg to reach the 50% effect level with Mus musculus [2] (ED50). Moreover, the “Ratio TD50/ED50” value in the data set listed under Mus musculus [3] is recorded as 5.5.
With `CCCCCCCCCCCCOc1ccc(-n2cnnc2CC)cc1`, the median effective dose (ED50) in the data set with Mus musculus [2] was above 100 mg/kg.
For the compound `CCc1nncn1-c1ccc(OCc2ccc(OC)cc2)cc1`, the TD50 at 0.5 h in data set [1] was 132 mg/kg. Further, it took a dose of 15.8 mg/kg to reach the 50% effect level in the data set on Mus musculus [2] (ED50). For the same compound, in the data set filed under Mus musculus [3], the “Ratio TD50/ED50” value came out at 8.3.

The record behind these values is ChEMBL document CHEMBL1137442, “Synthesis and anticonvulsant evaluation of 4-(4-alkoxylphenyl)-3-ethyl-4H-1,2,4-triazoles as open-chain analogues of 7-alkoxyl-4,5-dihydro[1,2,4]triazolo[4,3-a]quinolines” (Bioorg Med Chem, 2007).
